In publication PMC4834983 (Journal of medicinal chemistry, 2015):
pIC50: −log10 of the molar value. Entries after “also recorded” stand apart in the source; their conditions may differ. Values belong to the compound of their own block, whether it stands above or below them.

How the values were obtained:
U251MG cells [1] = test: Apoptosis by PARP or caspase cleavage; assay type: cell-based, human; conditions: 24 or 48 h
U251MG cells [2] = test: CyQuant cell proliferation assay; assay type: cell-based, human
Method in brief: (§1)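 CyQuant DNA-dye proliferation assay on cultured cells after 72 h exposure to test compound. Viability expressed relative to DMSO-treated control cells.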

pYStat3 = test: Immunoblotting of pStat3 in treated U251MG cells; assay type: cell-based, human; conditions: for effect on pStat3 in treated tumor cells: 5 μM, glioma cells, immunoblotting
Method in brief: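 Whole-cell lysates from U251MG cells given test compound at 5 μM for 0–24 h, or at 0–5 μM for 2 h. Immunoblotted for pY705Stat3 and total Stat3, with GAPDH as loading reference.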

[3] = Cysteamine 1H NMR test for Michael acceptor reactivity; assay type: physicochemical; conditions: DMSO-d6, 1H NMR
Stat3:Stat3 = Stat3:Stat3 (Mus musculus, UniProt P42227); test: Cell-free EMSA, nuclear extracts pre-incubated with compound, hSIE probe; assay type: biochemical; conditions: 5 μM, 30 min pre-incubation, NIH3T3/v-Src nuclear extracts
U251MG cells [4] = test: Immunofluorescence staining/confocal microscopy of mitosis; assay type: cell-based, human; conditions: 15 h treatment
Method in brief: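 U251MG cells on coverslips synchronised by double thymidine block (2 mM) and released for 9 h. Then given DMSO, 100 nM paclitaxel or 8 μM test compound for 15 h. Fixed in 4% paraformaldehyde, permeabilised with 0.1% digitonin and blocked in 0.2% BSA. Stained with anti-β-tubulin (1:350) and anti-MAP1B (1:300) for 1 h at room temperature, then fluorescent secondaries and DAPI; confocal imaging.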

Stat3 = Stat3 DNA-binding activity/EMSA of nuclear extracts from treated glioma cells; assay type: cell-based, human; conditions: for effect on Stat3 DNA-binding activity in treated tumor cells: 5 μM, glioma cells, EMSA
Stat1:Stat1 = biological target: T1, Stat1:Stat1 (Mus musculus, UniProt P42225); test: Cell-free EMSA, EGF-stimulated NIH3T3/hEGFR nuclear extracts; assay type: biochemical; conditions: 5 μM, 30 min pre-incubation
T1 sequence (P42225 2-749 limits assumed): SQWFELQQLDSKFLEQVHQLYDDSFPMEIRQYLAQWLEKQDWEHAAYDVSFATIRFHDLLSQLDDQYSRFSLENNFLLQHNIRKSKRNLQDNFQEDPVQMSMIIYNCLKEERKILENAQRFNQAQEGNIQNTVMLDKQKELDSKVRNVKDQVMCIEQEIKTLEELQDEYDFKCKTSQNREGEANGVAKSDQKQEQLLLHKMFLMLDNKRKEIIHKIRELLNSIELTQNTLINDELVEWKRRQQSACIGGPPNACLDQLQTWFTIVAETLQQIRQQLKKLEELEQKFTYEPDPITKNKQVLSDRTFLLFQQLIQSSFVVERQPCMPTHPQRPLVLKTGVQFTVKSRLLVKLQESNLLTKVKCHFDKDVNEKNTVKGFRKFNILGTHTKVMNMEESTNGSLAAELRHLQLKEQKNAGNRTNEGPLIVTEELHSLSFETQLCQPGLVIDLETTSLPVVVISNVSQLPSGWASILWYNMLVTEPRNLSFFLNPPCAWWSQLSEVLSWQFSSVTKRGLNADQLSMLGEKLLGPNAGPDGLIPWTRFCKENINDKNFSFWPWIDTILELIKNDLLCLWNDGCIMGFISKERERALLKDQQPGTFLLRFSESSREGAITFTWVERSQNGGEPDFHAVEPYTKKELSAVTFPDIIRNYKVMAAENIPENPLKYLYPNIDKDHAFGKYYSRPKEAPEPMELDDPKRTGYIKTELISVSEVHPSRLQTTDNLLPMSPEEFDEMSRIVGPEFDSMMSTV
Method in brief: (§2)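 Nuclear extracts from EGF-stimulated NIH3T3/hEGFR fibroblasts, containing active Stat1, Stat3 and Stat5, preincubated with 5 μM test compound for 30 min at room temperature. Then incubated 30 min with 32P-labelled probe before EMSA: hSIE (Stat1/Stat3 binding) or MGFe (bovine β-casein element; Stat1/Stat5 binding). STAT:DNA bands quantified as percent of control.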

Stat5:Stat5 = test: Cell-free EMSA, EGF-stimulated NIH3T3/hEGFR nuclear extracts, MGFe probe; assay type: biochemical, mouse; conditions: 5 μM, 30 min pre-incubation
Method in brief: as §2

MDA-MB-231 cells = test: CyQuant cell proliferation assay; assay type: cell-based, human; conditions: Homo sapiens, MDA-MB-231, 72 h, read-out: IC50 cell proliferation MDA-MB-231
Method in brief: as §1

SF295 cells = test: CyQuant cell proliferation assay; assay type: cell-based; conditions: Homo sapiens, SF-295, 72 h, read-out: IC50 cell proliferation SF295
Method in brief: as §1

U373MG cells = test: CyQuant cell proliferation assay; assay type: cell-based; conditions: Homo sapiens, U373 MG, 72 h, read-out: IC50 cell proliferation U373MG
Method in brief: as §1

MCF-7 cells = test: CyQuant cell proliferation assay; assay type: cell-based; conditions: Homo sapiens, MCF7, 72 h, read-out: IC50 cell proliferation MCF-7
Method in brief: as §1

G10 cells = test: Growth of glioma patient-derived xenograft cells in vitro; assay type: cell-based; conditions: Homo sapiens, read-out: inhibitory activity against growth of G10 cells
G22 cells [5] = test: as above; assay type: cell-based; conditions: Homo sapiens, read-out: inhibitory activity against growth of G22 cells
G12 cells = test: as above; assay type: cell-based; conditions: Homo sapiens, read-out: inhibitory activity against G12 cell growth
NIH3T3 cells [6] = test: Colony survival assay; assay type: cell-based, mouse; conditions: 5 μM or less
Method in brief: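 Cells seeded as single cells at 250 per well and treated once the next day with test compound (0–5 μM) for 72 h. Grown until large colonies were visible: 1 week for NIH3T3, 2 weeks for U251MG. Colonies stained with crystal violet for 4 h and counted.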

U251MG cells [7] = test: Scratch assay for migration; assay type: cell-based, human; conditions: 5 μM, 19-h treatment
Method in brief: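 Sub-confluent U251MG monolayers wounded with pipette tips and treated once with test compound (0–5 μM) or DMSO vehicle. Cells allowed to migrate into the denuded area over 19 h, then imaged by microscopy at 10×.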

G22 cells [8] = test: 3D spheroid assay; assay type: cell-based, human; conditions: 5 μM, treated once
pStat3 = test: Immunoblotting of pStat3 in patient-derived xenograft cells; assay type: cell-based, human; conditions: 5 μM, 3 h
Method in brief: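 Glioma patient-derived xenograft G22 cells (DMEM, 5–10% heat-inactivated FBS) given 5 μM test compound for 0–24 h. Whole-cell lysates immunoblotted for pStat3 and Stat3, with GAPDH as loading reference.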

pStat1 = test: Immunoblotting, EGF-stimulated NIH3T3/hEGFR fibroblasts; assay type: cell-based, mouse; conditions: 5 μM pre-treatment
Method in brief: (§3)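 NIH3T3/hEGFR fibroblasts pretreated with or without 5 μM test compound for 3 h, then stimulated with 1 μg/ml EGF for 12 min. Whole-cell lysates, equal total protein, immunoblotted for pStat1/Stat1, pStat5/Stat5 and pErk1/2/Erk1/2.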

pStat5 = test: as above; assay type: cell-based, mouse; conditions: 5 μM pre-treatment
Method in brief: as §3

pErk1/2MAPK [9] = test: as above; assay type: cell-based, mouse; conditions: 5 μM pre-treatment
Method in brief: as §3

pS-Akt = test: Immunoblotting, U251MG glioma cells; assay type: cell-based, human; conditions: 5 μM
Method in brief: (§4)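 U251MG cells given 5 μM test compound for 0–24 h. Whole-cell lysates of equal total protein immunoblotted for pErk1/2, Erk1/2, pS-Akt, Akt, pJAK2, JAK2, SOCS3 and PTP1B, with β-actin or GAPDH as loading reference.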

pErk1/2MAPK [10] = test: Immunoblotting, U251MG glioma cells; assay type: cell-based, human; conditions: 5 μM
Method in brief: as §4

[11] = system: suppressors of cytokine signaling (SOCS)3; test: Immunoblotting, U251MG glioma cells; assay type: cell-based, human; conditions: 5 μM
Method in brief: as §4

[12] = system: protein tyrosine phosphatase (PTP)1B; test: Immunoblotting, U251MG glioma cells; assay type: cell-based, human; conditions: 5 μM
Method in brief: as §4

NIH3T3 cells [13] = test: CyQuant cell proliferation assay; assay type: cell-based, mouse; conditions: 5 μM
Method in brief: as §1

Stat3:Stat3, sequence (P42227 2-770 limits assumed): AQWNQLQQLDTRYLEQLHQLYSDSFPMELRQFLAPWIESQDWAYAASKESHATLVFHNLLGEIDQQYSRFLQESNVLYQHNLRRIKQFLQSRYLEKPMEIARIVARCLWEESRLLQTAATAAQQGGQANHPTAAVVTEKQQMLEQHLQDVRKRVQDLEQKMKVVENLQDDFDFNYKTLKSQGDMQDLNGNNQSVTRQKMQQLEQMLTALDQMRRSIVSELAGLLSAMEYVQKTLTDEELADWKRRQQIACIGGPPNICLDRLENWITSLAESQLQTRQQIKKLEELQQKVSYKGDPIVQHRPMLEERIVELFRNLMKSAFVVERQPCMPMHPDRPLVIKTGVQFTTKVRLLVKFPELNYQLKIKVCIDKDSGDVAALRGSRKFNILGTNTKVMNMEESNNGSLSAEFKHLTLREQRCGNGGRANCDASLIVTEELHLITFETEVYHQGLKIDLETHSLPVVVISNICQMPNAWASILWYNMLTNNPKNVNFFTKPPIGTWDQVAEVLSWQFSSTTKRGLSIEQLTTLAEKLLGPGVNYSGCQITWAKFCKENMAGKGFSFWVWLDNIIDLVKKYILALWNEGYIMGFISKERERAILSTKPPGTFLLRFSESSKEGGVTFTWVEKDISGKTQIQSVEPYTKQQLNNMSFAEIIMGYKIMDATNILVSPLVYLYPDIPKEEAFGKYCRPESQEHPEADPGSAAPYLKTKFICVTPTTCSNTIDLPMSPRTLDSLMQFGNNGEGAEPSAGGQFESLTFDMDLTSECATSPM

Structure (SMILES): CN[C@@H]1C[C@H]2O[C@@](C)([C@@H]1OC)n1c3ccccc3c3c4c(c5c6ccccc6n2c5c31)C(=O)NC4 [staurosporine]
apoptosis measured by PARP or caspase cleavage (U251MG cells [1]): induced apoptosis

Structure (SMILES): C=C1C(=O)O[C@@H]2/C=C(\C)CC/C=C(\C)CC[C@@H]12 [costunolide, reference compound]
cell growth activity, control compounds (U251MG cells [2]; panel of cell lines, Fig. S5E(i)): poorly-active or non-specific in activity
Stat3 activity in tumor cells, control compounds (pYStat3; Fig. S5E(ii)): did not inhibit
Michael acceptor reaction with cysteamine [3]: formation of diastereomeric Michael adduct mixtures

Structure (SMILES): CC(=O)O[C@H]1C(=O)[C@@]2(C)[C@H]([C@H](OC(=O)c3ccccc3)[C@]3(O)C[C@H](OC(=O)[C@H](O)[C@@H](NC(=O)c4ccccc4)c4ccccc4)C(C)=C1C3(C)C)[C@]1(OC(C)=O)CO[C@@H]1C[C@@H]2O [paclitaxel, reference compound]
chromatid structures and sister-chromatids segregation (mitosis) (U251MG cells [4]): caused strong defects
apoptosis measured by PARP or caspase cleavage (U251MG cells [1]): induced apoptosis

Second part, led by results:

Michael acceptor reaction with cysteamine [3]: indicative of Michael acceptor reactions
Structure (SMILES): C=C(C)C(=O)O[C@H]1C[C@@H](C)[C@]2(OC)CC[C@](C)(/C=C3/OC(=O)C(COC(C)=O)=C31)O2 [Compound 9]
effect on pStat3 in treated tumor cells (pYStat3): little impact
Stat3:Stat3/DNA-binding activity (complexation), cell-free EMSA (Stat3:Stat3): no effect; also recorded: only weakly inhibited

Stat3:Stat3/DNA-binding activity (complexation), cell-free EMSA (Stat3:Stat3): diminished
effect on Stat1:Stat1 activity, cell-free EMSA (Stat1:Stat1): weak effects
Structure (SMILES): CC(=O)OCC1=C2/C(=C\[C@@]3(C)CC[C@](O)(O3)[C@H](C)C[C@@H]2O)OC1=O [Compound 11]
effect on pStat3 in treated tumor cells (pYStat3): weak effect
effect on Stat3 DNA-binding activity in treated tumor cells (Stat3): weak effect
effect on Stat5:Stat5 activity, cell-free EMSA (Stat5:Stat5): weak effects
chromatid structures and sister-chromatids segregation (mitosis) (U251MG cells [4]): minimal effect

pIC50 (MDA-MB-231 cells): 5.04 to 5.28
pIC50 (MCF-7 cells): 5.02 to 5.32
Stat3:Stat3/DNA-binding activity (complexation), cell-free EMSA (Stat3:Stat3): diminished
effect on Stat1:Stat1 activity, cell-free EMSA (Stat1:Stat1): weak effects
Michael acceptor reaction with cysteamine [3]: Michael acceptor reactions have occurred
Structure (SMILES): C/C=C(\C)C(=O)O[C@H]1C[C@@H](C)[C@]2(OC)CC[C@](C)(/C=C3/OC(=O)C(COC(C)=O)=C31)O2 [Compound 10]
pIC50 (SF295 cells): 4.74 to 5.13
pIC50 (U373MG cells): 5.09 to 5.18
effect on pStat3 in treated tumor cells (pYStat3): strongly inhibited
effect on Stat3 DNA-binding activity in treated tumor cells (Stat3): strongly inhibited
effect on Stat5:Stat5 activity, cell-free EMSA (Stat5:Stat5): weak effects
inhibition at 5 µM (G10 cells): 45 to 60%
inhibition at 5 µM (G22 cells [5]): 45 to 60%
inhibition at 5 µM (G12 cells): 25 to 35%
effects on NIH3T3 colony numbers (NIH3T3 cells [6]): moderate or none
migration into the denuded area (U251MG cells [7]): slowed migration
3D spheroid growth (G22 cells [8]): modest
effect on Phospho-Stat3 in G22 cells (pStat3): moderate inhibition
effect on EGF-stimulated pStat1 levels (pStat1): no effect
effect on EGF-stimulated pStat5 levels (pStat5): no effect
effect on EGF-stimulated pErk1/2MAPK levels (pErk1/2MAPK [9]): no effect
effect on pS-Akt levels (pS-Akt): no effects
effect on pErk1/2MAPK levels (pErk1/2MAPK [10]): no effects
effect on SOCS3 levels [11]: no effects
effect on PTP1B levels [12]: no effects

pIC50 (MDA-MB-231 cells): 5.04 to 5.28
pIC50 (MCF-7 cells): 5.02 to 5.32
Stat3:Stat3/DNA-binding activity (complexation), cell-free EMSA (Stat3:Stat3): diminished
effect on Stat1:Stat1 activity, cell-free EMSA (Stat1:Stat1): weak effects
Structure (SMILES): C/C=C(/C)C(=O)O[C@H]1C[C@@H](C)[C@]2(O)CC[C@](C)(/C=C3/OC(=O)C(COC(C)=O)=C31)O2 [Compound 20]
pIC50 (SF295 cells): 4.74 to 5.13
pIC50 (U373MG cells): 5.09 to 5.18
effect on pStat3 in treated tumor cells (pYStat3): strongly inhibited
effect on Stat3 DNA-binding activity in treated tumor cells (Stat3): strongly inhibited
effect on Stat5:Stat5 activity, cell-free EMSA (Stat5:Stat5): weak effects
effect on EGF-stimulated pStat1 levels (pStat1): no effect
effect on EGF-stimulated pStat5 levels (pStat5): no effect
effect on EGF-stimulated pErk1/2MAPK levels (pErk1/2MAPK [9]): no effect
effect on pS-Akt levels (pS-Akt): no effects
effect on pErk1/2MAPK levels (pErk1/2MAPK [10]): no effects
effect on SOCS3 levels [11]: no effects
effect on PTP1B levels [12]: no effects

pIC50 (Stat3; Homo sapiens, U-251, read-out: IC50 Stat3 DNA-binding activity in treated cells): 5.60 to 6.30
Stat3:Stat3/DNA-binding activity (complexation), cell-free EMSA (Stat3:Stat3): diminished
Structure (SMILES): C/C=C(\C)C(=O)OCC1=C2/C(=C\[C@@]3(C)CC[C@](O)(O3)[C@H](C)C[C@@H]2OC(=O)/C(C)=C/C)OC1=O [Compound 38]
activity against U251MG cell growth (U251MG cells [2]; 5 μM): retained or improved the inhibitory potency
effect on NIH3T3 growth (NIH3T3 cells [13]): inhibited NIH3T3 growth
effect on pStat3 in treated tumor cells (pYStat3): suppressed
effect on Stat3 DNA-binding activity in treated tumor cells (Stat3): suppressed
